Screens as filed in PubChem.
MIN6 prolif: inducers of MIN6 beta-cell proliferation, primary screen, ATP luminescence, uHTS; proliferation, % at 10 µM; 0.29% of 330,000 active; AID 2380, 2010; MIN6 cells proliferation, ATPlite luminescence, 48 h; cells starved in 0.2% serum; 100% = growth in 10% serum;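 active means compounds whose signal lies at least 3.5 SD above the mean of all wells on their plate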
T cruzi inh: inhibitors of intracellular T. cruzi growth, primary screen, luminescence, NIH3T3 host cells. T. cruzi beta-gal in NIH3T3, 90 h. inhibition, % (no concentration beside the values). 1.4% of 300,000 active. AID 1885, 2009;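 active means mean inhibition across valid replicates above about 55%, limit read from the data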;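 further: signal also drops with host cell toxicity which is not excluded here; higher percent means less beta-gal luminescence so fewer parasites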
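System: mouse NIH/3T3 fibroblasts infected with β-gal-expressing T. cruzi Tulahuen C4 / Input: NIH/3T3 cells, 5,000 per well / Buffer or medium: Low-serum DMEM with 2% FBS / Probe or stimulus: 5000 reporter trypomastigotes per well / Schedule: ≥90 h infection period, 3 h prior cell attachment / Measured by: GalScreen luminescence, 60 min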
PG9 Ab binder: binders of HIV-1 gp120 antibody PG9, primary screen, biochemical, TR-FRET. TR-FRET gp120-PG9 antibody binding. inhibition, % at 6.7 µM. 0.43% of 360,000 active; in the data active means inhibition above about 8.5%
TAG inh: inhibitors of triacylglycerol accumulation, primary screen, cell-based, uHTS, fluorescence, H9c2; H9c2 cells, Nile Red lipid (TAG) fluorescence; cells loaded with 200 µM oleic acid; inhibition, % at 12.5 µM; 0.66% of 230,000 active; AID 651582, 2012;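 active means pattern-corrected inhibition of lipid staining of at least 50% with the nuclear-stain viability signal not falling by more than 50%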
iPSC survival up: enhancers of single-cell hiPSC survival, primary screen, ATPlite luminescence. 100% = ROCK inhibitor wells, 0% = DMSO. 0.044% of 360,000 active. AID 602274, 2012. survival enhancement, % at 20 µM; in the data active means survival enhancement above about 18%;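 further: cells exposed to compounds for 16 hours before the ATP read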
Rev-erbA mod: modulators of Rev-erb alpha DNA binding, primary screen, biochemical, FITC-DNA, fluorescence polarization, uHTS | Nuclear receptor subfamily 1 group D member 1 (Homo sapiens), P20393 | activity, % at 10 µM | 0.79% of 370,000 active | AID 1259318, 2017 | Rev-erbα–FITC-DNA binding, 90 min;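 active means activity above about 14%, limit read from the data; passing the limit was not always enough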
Target sequence (P20393 whole entry, looked up): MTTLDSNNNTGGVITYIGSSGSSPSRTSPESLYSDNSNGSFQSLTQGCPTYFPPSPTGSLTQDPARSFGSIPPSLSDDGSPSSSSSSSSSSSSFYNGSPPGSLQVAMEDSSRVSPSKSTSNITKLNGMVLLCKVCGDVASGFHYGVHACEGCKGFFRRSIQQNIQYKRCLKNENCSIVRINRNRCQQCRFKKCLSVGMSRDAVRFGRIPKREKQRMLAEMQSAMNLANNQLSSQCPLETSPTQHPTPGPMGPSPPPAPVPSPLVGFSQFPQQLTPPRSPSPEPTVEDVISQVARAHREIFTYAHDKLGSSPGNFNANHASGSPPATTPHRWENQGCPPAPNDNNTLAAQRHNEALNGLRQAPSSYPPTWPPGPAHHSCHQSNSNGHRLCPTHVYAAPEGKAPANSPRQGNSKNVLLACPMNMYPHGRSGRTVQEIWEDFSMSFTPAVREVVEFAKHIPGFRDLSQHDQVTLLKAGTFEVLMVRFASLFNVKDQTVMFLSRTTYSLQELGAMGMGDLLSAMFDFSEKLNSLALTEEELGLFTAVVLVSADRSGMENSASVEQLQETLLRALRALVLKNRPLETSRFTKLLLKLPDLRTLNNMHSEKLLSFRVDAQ
PG9 binder conf: binders of anti-gp120 antibody PG9, confirmation, biochemical, TR-FRET; inhibition, % at 6.7 µM; TR-FRET PG9 antibody binding; 90% of 1,500 active; shares compounds with PG9 Ab binder; in the data active means inhibition above about 9%
PGV04 Ab binding: binders of control antibody PGV04, counter-screen for PG9 antibody binder project, biochemical, TR-FRET, distinct HIV envelope site; TR-FRET PGV04 antibody-gp120 binding; 95% of 1,500 active; inhibition, % at 6.7 µM; shares compounds with PG9 Ab binder; in the data active means inhibition above about 9.5%
Of the large screens only hits and unclear results are named; the others gave an inactive call (follow-up assays come after a bar, where shown). Hits are enriched below; roughly 2.9% of the tested compounds scored in any of these assays.

CCOc1ccc(N2CC(NC(=O)c3ccc4ccccc4c3)CC2=O)cc1 (stereo unspecified)	PG9 Ab binder 11.9 | PG9 binder conf 11.5 | PGV04 Ab binding 23.2
CCOC(=O)c1c(C)[nH]c(C)c1S(=O)(=O)N(C)CC(=O)Nc1ccccc1	none (no result: TAG inh)
CCCCNC(=O)C(NC(=O)c1cccc(C(F)(F)F)c1)C(=O)c1ccccc1 (stereo unspecified)	PG9 Ab binder 27.4 (no result: MIN6 prolif, T cruzi inh, TAG inh) | PG9 binder conf 41.1 | PGV04 Ab binding 54.8
COc1ccc(OC)c(NC(=O)CSc2nc3scc(C)c3c(=O)[nH]2)c1	none (no result: TAG inh)
Cn1ccc2c(N3c4ccccc4CCc4ccccc43)cc3c(c21)C1CCC3O1 (stereo unspecified)	PG9 Ab binder 19 (no result: MIN6 prolif, T cruzi inh, TAG inh) | PG9 binder conf inactive | PGV04 Ab binding inactive
CNc1nn(-c2cccc(Cl)c2)nc1N	PG9 Ab binder 21 | PG9 binder conf 21 | PGV04 Ab binding 27
Cc1ccc(C2CC(c3cccs3)=NN2C(=O)CSC2=NCCS2)cc1 (stereo unspecified)	none (no result: TAG inh)
CC(C)(C)Nc1nc(Cl)nc(NC(C)(C)C)n1	none (no result: TAG inh)
O=C(CSc1nc2ccccc2c(=O)n1Cc1ccc(F)cc1)NCc1cccs1	PG9 Ab binder 15.8 | PG9 binder conf 15.6 | PGV04 Ab binding 33.0
Cc1nc(C)c(-c2ccc(SCC(=O)Nc3ccccc3)nn2)s1	none
COc1ccc(OC)c(NC(=O)CSc2nncc3ccccc23)c1	PG9 Ab binder 13 (no result: TAG inh) | PG9 binder conf inactive | PGV04 Ab binding 10
COC(=O)c1cc2sc(Cl)cc2n1CC(=O)NCCC(C)C	PG9 Ab binder 11 | PG9 binder conf 20 | PGV04 Ab binding 24
Cn1c(/C=C/c2ccc(Br)cc2)nc2ccccc2c1=O	PG9 Ab binder 45.5 (no result: TAG inh) | PG9 binder conf 14.9 | PGV04 Ab binding 28.8
COc1ccc(C(CCN2CCCC(C)C2)c2c(OC)cc(OC)c3c(-c4ccccc4)cc(=O)oc23)cc1 (stereo unspecified)	none
COc1ccc2cc(CN(CC3COCCO3)S(=O)(=O)c3ccc(Cl)cc3)c(=O)[nH]c2c1 (stereo unspecified)	PG9 Ab binder 24 | PG9 binder conf 26 | PGV04 Ab binding 31
C=CCNC(=O)/C(C#N)=C/c1c(N2CCN(c3ccccc3)CC2)nc2c(C)cccn2c1=O	none (no result: TAG inh)
CCC(Sc1nc(-c2ccccc2)c(C#N)c(=O)[nH]1)C(=O)Nc1cc(C)on1 (stereo unspecified)	PG9 Ab binder 28.2 (no result: TAG inh) | PG9 binder conf 35.5 | PGV04 Ab binding 44.9
O=c1oc(CCCO)cc2ccc(C#Cc3ccsc3)cc12	none (no result: T cruzi inh)
COCc1cc(=O)[nH]c(-c2csc(C)n2)n1	none
CCc1cccc(CC)c1NC(=O)C1SC(=Nc2ccccc2C)C(c2nc3ccccc3s2)=C1N (stereo unspecified)	PG9 Ab binder 9.2 | PG9 binder conf 9.5 | PGV04 Ab binding 13
O=C1Cc2c([nH]c3ccc(Br)cc23)-c2ccccc2N1	PG9 Ab binder 11 (no result: MIN6 prolif, T cruzi inh) | PG9 binder conf 16 | PGV04 Ab binding 22
O=C(Nc1cccnc1)c1sc2cccc(F)c2c1Cl	none
Cc1ccc(NC(=O)CCn2cnc3ccccc3c2=O)cc1Cl	PG9 Ab binder 13 (no result: TAG inh) | PG9 binder conf 18 | PGV04 Ab binding 23
Cc1cc(SCCC(=O)O)nc2c(C)cccc12	PG9 Ab binder 11 | PG9 binder conf 14 | PGV04 Ab binding 18
CN1CCN(C(=O)c2ccc(CS(=O)(=O)c3c(Cl)cccc3Cl)o2)CC1	none
Brc1ccc(-c2nnc(-c3cccnc3)c3conc23)cc1	none (no result: PG9 Ab binder, TAG inh, iPSC survival up, Rev-erbA mod)
CCOc1cc(/C=N/NC(=O)C(N)=O)cc(Br)c1O	none (no result: TAG inh)
Cc1ccc(SCCC(=O)Nc2ccc(OCc3ccccc3)cc2)cc1	PG9 Ab binder 9.2 (no result: TAG inh) | PG9 binder conf 15 | PGV04 Ab binding 19
N#Cc1ccccc1NC(=O)c1ccccc1OCC(=O)NCc1ccco1	none (no result: PG9 Ab binder, TAG inh)
O=C(Cn1c2ccccc2c(=O)c2cc([N+](=O)[O-])ccc21)Nc1ccccc1Cl	PG9 Ab binder 11.9 | PG9 binder conf 16.0 | PGV04 Ab binding 18.2
Cc1ccc(C)c(OCCC(=O)OCC(=O)NC2CCS(=O)(=O)C2)c1 (stereo unspecified)	none
CC(=O)NCCOc1cccc(OCCNC(C)=O)c1	none
COc1ccc(C(=O)NCCNc2nc3ccc(C)cc3cc2C#N)cc1	PG9 Ab binder 45 (no result: TAG inh) | PG9 binder conf 12 | PGV04 Ab binding 36
O=C(NCCCN1CCCC1=O)c1csc2ccccc12	none (no result: TAG inh)
Cc1ccc(-n2ncc3c(=O)n(CC(=O)N4CCCCCC4)cnc32)cc1	none
COc1cc(C2C(C(=O)c3ccc(C)o3)=C(O)C(=O)N2CCN2CCOCC2)ccc1OCCC(C)C (stereo unspecified)	PG9 Ab binder 12 | PG9 binder conf 19 | PGV04 Ab binding 22
COC(=O)c1sc(SC)nc1N	none (no result: PG9 Ab binder, TAG inh, iPSC survival up, Rev-erbA mod)
COCCCn1c(SCC(=O)O)nc2cc(OC)c(OC)cc2c1=N	none (no result: TAG inh)
Cc1[nH]c2ccccc2c1C1=CC(=O)C=CC1=O	PG9 Ab binder 10.4 (no result: MIN6 prolif, T cruzi inh) | PG9 binder conf 20.3 | PGV04 Ab binding 25.0
CCOCCn1c(=NC(=O)c2ccc(S(=O)(=O)N3CCOCC3)cc2)sc2cc(S(N)(=O)=O)ccc21	none
CCOCCCn1c(SCC(=O)Nc2ccc(OC)cc2)nc2ccccc2c1=O	PG9 Ab binder 48 | PG9 binder conf 48 | PGV04 Ab binding 55
CC(OC(=O)/C(C#N)=C/c1ccc(N(C)C)cc1)C(=O)NCc1ccco1 (stereo unspecified)	PG9 Ab binder 10.1 | PG9 binder conf 16.5 | PGV04 Ab binding 24.1
CC(C)Oc1ccc(C(=O)Nc2ccc(NC(=O)c3ccco3)c(Cl)c2)cc1	PG9 Ab binder 11 | PG9 binder conf 16 | PGV04 Ab binding 23
